Assay results reported in ChEMBL document CHEMBL1124291, “New actinomycin D analogues as superior chemotherapeutic agents against primary and advanced colon tumors and colon xenografts in nude mice” (J Med Chem, 1988).

Columns and labels:
[1] = species: Rattus norvegicus; assay: DNA-cleaving ability expressed as % of closed circular pBR322 DNA cleaved […] conc 50 uM; assay type: functional
Outline: (§1)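 pBR322 DNA (200 μM nucleotides) in 10 mM Tris·HCl pH 7.8 and 50 mM NaCl, with 4 mM Na₂S₂O₄ and 100 μM FeCl₂. Incubated with drug for 1 h at 20 °C, kept air-saturated. Supercoiled and open-circular forms were separated by agarose gel electrophoresis, stained with ethidium bromide and quantitated by densitometry. % cleaved was calculated from the open- and closed-circular amounts.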

[2] = species: Rattus norvegicus; assay: The formation of adrenochrome from epinephrine in the absence of SOD(super oxide dismutase); assay type: functional
Outline: (§2)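 Drug-stimulated superoxide generation with rat liver microsomal enzymes and NADPH as cofactor. NADPH oxidation was read at 340 nm. Adrenochrome formed from epinephrine was read at 480 nm, with or without superoxide dismutase. % stimulation = [(drug-stimulated rate − basal rate)/basal rate] × 100. Values are mean ± standard error of triplicate analyses.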

[3] = system: P388 (Mus musculus); assay: Percent of the uncoverted isolated from incubation mixture containing tumor cell homogenate(T)
[4] = system: P388; assay: 50% inhibition of incorporation precursor [14C]uridine into RNA P388 cell lines; assay type: functional, cell-based; settings: Mus musculus
[5] = species: Rattus norvegicus; assay: Percent of the protein conjugates isolated from incubation mixture containing tumor cell homogenate(T); assay type: functional
Outline: (§3)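 Tritiated analogues were incubated with two systems. (T) sonicated P388 cell homogenates, 37 °C for 16 h. (M) liver microsomes from phenobarbital-induced rats, 6 h with an NADPH-generating system (glucose-6-phosphate dehydrogenase plus glucose 6-phosphate). Metabolites and water-soluble conjugates were isolated, separated by HPLC and expressed as percentages.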

[6] = system: P388; assay: Antitumor activity in P388/S(AMD sensitive) in male BDF1 mice measured as optimal dose at dose 0.3-1.8 mg/kg
[7] = system: B16; assay: In vivo antitumor activity against B16 melanoma cells at dose 300 ug/Kg /inj measured as Mean survival time (MST); assay type: functional, Mus musculus
Outline: (§4)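 BDF1 mice in groups of nine were implanted ip on day 0 with 0.2 mL of 1:5 (w/v) B16 melanoma brei; drugs were given ip. Survival is reported as median survival time in days with range, and as %ILS, with survivors counted on day 65 out of total injected.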

[8] = species: Rattus norvegicus; assay: Percent of the SAD glucuronide and/or sulfate isolated from incubation mixture containing tumor cell homogenate(T) after 8.0, 10.5 min.; assay type: functional; outline: as §3
[9] = system: MC-38; assay: Mean survival time of treated / untreated group x100. (number of over 100-day survivors/number of total mice in the group) at a dose 0.60 mg/kg; assay type: functional, Mus musculus; settings: dose 0.6 mg/kg
Outline: (§5)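 CDF1 mice were implanted sc on day 0 with colon 38 adenocarcinoma fragments (70 mg) and given iv drug on days 1, 5 and 9. %T/C = median survival of treated / untreated × 100. Number of mice surviving over 100 days / group total is given in parentheses.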

[10] = system: MC-38; assay: Activity against advanced carcinoma C38 tumor in CDF1 mice at dose 1.20 mg/kg measured as % inhibition of tumor; assay type: functional; settings: Mus musculus
[11] = species: Rattus norvegicus; assay: DNA-cleaving ability expressed as % of closed circular pBR322 DNA cleaved at 100 uM conc 100 uM; assay type: functional; outline: as §1
[12] = system: MC-38; assay: Number of toxic deaths/number of mice in a group of non tumored mice treated in parallel with the tumor-bearing mice and observed for 100 days at a dose of 0.30 mg/ kg; value given as 0/9; assay type: functional, Mus musculus
Outline: (§6)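 Non-tumored CDF1 mice were treated in parallel with colon 38 tumor-bearing mice: iv injections on days 1, 5 and 9, groups of nine. Deaths were counted over 100 days of observation and reported as toxic deaths / mice in group.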

[13] = species: Rattus norvegicus; assay: Percent of the tissue bound conjugates isolated from incubation mixture containing rat microsomes; assay type: functional; outline: as §3
[14] = system: MC-38; assay: Number of toxic deaths/number of mice in a group of non tumored mice treated in parallel with the tumor-bearing mice and observed for 100 days at a dose of 1.20 mg/ Kg; value given as 4/9; assay type: toxicity; settings: mouse, in vivo, 1.2 mg/kg, 2400 h; outline: as §6
[15] = system: P388; assay: Antitumor activity in P388/ADR (adriamycin resistant), in male BDF1 mice measured as optimal dose
[16] = DNA-cleaving ability expressed as % of closed circular pBR322 DNA cleaved at 10 uM conc 10 uM
[17] = species: Rattus norvegicus; assay: Percent of the protein conjugates isolated from incubation mixture containing rat micro somes; assay type: functional; outline: as §3
[18] = system: B16; assay: In vivo antitumor activity against B16 melanoma cells at a optimal dose measured as %ILS (%increase life span); assay type: functional, Mus musculus; outline: as §4
[19] = species: Rattus norvegicus; assay: The formation of adrenochrome from epinephrine in the presence of SOD(super oxide dismutase); + denotes ' Inhibited'; assay type: functional; outline: as §2
[20] = species: Rattus norvegicus; assay: Percent of the unidentified metabolites isolated from incubation mixture containing rat micro somes; assay type: functional; outline: as §3
[21] = system: P388 (Mus musculus); assay: Percent of the unidentified metabolites isolated from incubation mixture containing tumor cell homogenate(T)
[22] = system: HT-29; assay: 50% inhibition of incorporationf precursor [3H]thymidine into DNA HT-29 cell lines; assay type: functional, cell-based; settings: Homo sapiens, HT-29, 2 h
Outline: (§7)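 HT-29 colon carcinoma monolayers, 10^4 cells per well, five wells per concentration. Drug exposure lasted 2 h, with [³H]thymidine and [2-¹⁴C]uridine (0.5 μCi each) added for the last hour. Cells were washed, trypsinized, counted and precipitated onto glass-fiber filters with 10% TCA. Acid-precipitable radioactivity was measured. IC50 is the concentration inhibiting 50% of incorporation; data are averages of replicate experiments.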

[23] = system: MC-38; assay: Activity against advanced carcinoma C38 tumor in CDF1 Mice at dose 0.30 mg/kg measured as % inhibition of tumor; assay type: functional; settings: Mus musculus
[24] = species: Rattus norvegicus; assay: Percent of the uncoverted isolated from incubation mixture containing trat microsomes,; assay type: functional; outline: as §3
[25] = system: P388 (Mus musculus); assay: Percent of the tissue bound conjugates isolated from incubation mixture containing tumor cell homogenate(T)
[26] = system: HT-29; assay: 50% inhibition of incorporationf precursor [3H]thymidine into RNA HT-29 cell lines; assay type: functional, cell-based; settings: Homo sapiens, HT-29, 2 h; in the assay text read “[14C]uridine” for “[3H]thymidine”; outline: as §7
[27] = system: MC-38; assay: Mean survival time of treated / untreated group x100. (number of over 100-day survivors/number of total mice in the group) at a dose 0.30 mg/kg; assay type: functional, Mus musculus; settings: dose 0.3 mg/kg; outline: as §5
[28] = system: pBR322 plasmid DNA; assay: DNA-cleaving ability expressed as % of closed circular pBR322 DNA cleaved […]
[29] = system: P388; assay: 50% inhibition of incorporation of precursor [3H]thymidine into DNA P388 cell lines; assay type: functional, cell-based; settings: Mus musculus, P388, 2 h
[30] = system: MC-38; assay: Activity against advanced carcinoma C38 tumor in CDF1 Mice at dose 0.60 mg/kg measured as % inhibition of tumor; assay type: functional; settings: Mus musculus
[31] = system: MC-38; assay: Mean survival time of treated / untreated group x100. (number of over 100-day survivors/number of total mice in the group) at a dose 1.20 mg/kg; assay type: functional, Mus musculus; settings: dose 1.2 mg/kg; outline: as §5
[32] = system: MC-38; assay: Number of toxic deaths/number of mice in a group of non tumored mice treated in parallel with the tumor-bearing mice and observed for 100 days at a dose of 0.60 mg/ kg; value given as 0/9; assay type: functional, Mus musculus; outline: as §6
[33] = species: Rattus norvegicus; assay: Stimulation of NADPH oxidation in the presence of rat liver microsomes; assay type: functional; outline: as §2
[34] = system: P388; assay: Antitumor activity in P388/S(AMD sensitive) in male BDF1 mice measured as optimal dose
[35] = system: MC-38; assay: Number of toxic deaths/number of mice in a group of non tumored mice treated in parallel with the tumor-bearing mice and observed for 100 days at a dose 0.30 mg/kg; value given as 0/9; assay type: functional, Mus musculus; settings: dose 0.3 mg/kg; outline: as §6
[36] = system: MC-38; assay: Number of toxic deaths/number of mice in a group of non tumored mice treated in parallel with the tumor-bearing mice and observed for 100 days at a dose 0.60 mg/kg; value given as 0/9; assay type: functional, Mus musculus; settings: dose 0.6 mg/kg; outline: as §6
[37] = system: MC-38; assay: Number of toxic deaths/number of mice in a group of non tumored mice treated in parallel with the tumor-bearing mice and observed for 100 days at a dose 1. 20 mg/Kg; value given as 4/9; assay type: toxicity, cell-based; settings: mouse, in vivo, 2400 h; outline: as §6
[38] = system: P388 (Mus musculus); assay: 50% inhibition of incorporation of precursor [3H]thymidine into DNA P388 cell lines; settings: P388, 2 h
[39] = system: MC-38; assay: Mean survival time of treated / untreated group x100. (number of over 100-day survivors/number of total mice in the group) at a dose 0.15 mg/kg; assay type: functional, Mus musculus; outline: as §5
[40] = system: B16; assay: in vivo Antitumor activity against B16 melanoma cells at dose 300 ug/Kg /inj measured as mean survival time (MST); assay type: functional, Mus musculus
Outline: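 B16 melanoma implanted ip on day 0 as 0.2 mL of a 1:5 (weight/volume) brei, in groups of nine BDF₁ mice; drugs given ip. MST is the median survival time in days, with the range of days of death of individual animals; % ILS is percent increase in life span, with survivors on day 65 over total injected.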

[41] = system: P388; assay: Antitumor activity in P388/ADR (adriamycin resistant), in male BDF1 mice measured as optimal dose at dose 0.10-0.8 mg/kg
[42] = system: MC-38; assay: Activity against advanced carcinoma C38 tumor in CDF1 Mice at dose 1.20 mg/kg measured as % inhibition of tumor; assay type: functional; settings: Mus musculus
[43] = system: MC-38; assay: Activity against advanced carcinoma C38 tumor in CDF1 Mice at dose 0.15 mg/kg measured as % inhibition of tumor; assay type: functional; settings: Mus musculus
[44] = system: MC-38; assay: Number of toxic deaths/number of mice in a group of non tumored mice treated in parallel with the tumor-bearing mice and observed for 100 days at a dose 0.15 mg/kg; value given as 1/9; assay type: toxicity, organism-based; set-up: dose 0.15 mg/kg; settings: mouse, in vivo, 2400 h; outline: as §6
[45] = system: B16; assay: In vivo antitumor activity against B16 melanoma cells at a optimal dose measured as %ILS (%increase life span) at a dose 300 micro g/Kg/inj; assay type: functional, Mus musculus; outline: as §4

Molecule: Cc1c2oc3c(C)c(O)c(N)c(C(=O)N[C@@H]4C(=O)N[C@H](C(C)C)C(=O)N5CCC[C@H]5C(=O)N(C)CC(=O)N(C)[C@@H](C(C)C)C(=O)O[C@@H]4C)c3nc-2c(C(=O)N[C@@H]2C(=O)N[C@H](C(C)C)C(=O)N3CCC[C@H]3C(=O)N(C)CC(=O)N(C)[C@@H](C(C)C)C(=O)O[C@@H]2C)c(N)c1=O
- Activity [1]: 50%
- Adrenochrome formation [2]: 19.3 nM min-1 (mg of protein)-1
- Activity [3]: 30%
- IC50 [4]: 15 nM
- Activity [5]: 5.5%
- optimal dose [6]: 0.6 mg/kg
- MST [7]: 57
- Activity [8]: 47%
- T/C [9]: 278%
- inhibition in vivo at 1.2 mg/kg [10]: 99%
- Activity [11]: 65%
- Toxic deaths [12]: 0
- Activity [13]: 15%
- Toxic deaths [14]: 4
- optimal dose [15]: 1.2 mg/kg
- Activity [16]: 35%
- Activity [17]: 20%
- ILS [18]: 96%
- Adrenochrome formation [19]: Inhibited
- Activity [20]: 15%
- Activity [21]: 10%
- IC50 [22]: 70 nM
- inhibition in vivo at 0.3 mg/kg [23]: 95%
- Activity [24]: 50%
- Activity [25]: 7.5%
- IC50 [26]: 55 nM
- T/C [27]: 278%
- Activity [28]: 50%
- IC50 [29]: 12 nM
- inhibition in vivo at 0.6 mg/kg [30]: 97%
- T/C [31]: 211%
- Toxic deaths [32]: 0
- NADPH oxidation (nM min-1 (mg of protein)-1) [33]: 64.3

Molecule: BLEOMYCIN
- Activity [1]: 75%
- Activity [11]: > 85%

Molecule: Cc1c2oc3c(C)c4oc(-c5ccccc5)nc4c(C(=O)N[C@@H]4C(=O)N[C@H](C(C)C)C(=O)N5CCC[C@H]5C(=O)N(C)CC(=O)N(C)[C@@H](C(C)C)C(=O)O[C@@H]4C)c3nc-2c(C(=O)N[C@@H]2C(=O)N[C@H](C(C)C)C(=O)N3CCC[C@H]3C(=O)N(C)CC(=O)N(C)[C@@H](C(C)C)C(=O)O[C@@H]2C)c(N)c1=O
- Adrenochrome formation [2]: 18.8 nM min-1 (mg of protein)-1
- IC50 [4]: 70 nM
- optimal dose [34]: 0.35 mg/kg
- Toxic deaths [35]: 0
- T/C [9]: 170%
- Toxic deaths [36]: 0
- Toxic deaths [37]: 4
- IC50 [38]: 780 nM
- T/C [39]: 103%
- MST [40]: 59
- Adrenochrome formation [19]: Inhibited
- optimal dose [41]: 0.6 mg/kg
- IC50 [22]: 580 nM
- inhibition in vivo at 0.3 mg/kg [23]: 70%
- inhibition in vivo at 1.2 mg/kg [42]: 88%
- inhibition in vivo at 0.15 mg/kg [43]: 29%
- IC50 [26]: 68 nM
- Toxic deaths [44]: 1
- T/C [27]: 137%
- inhibition in vivo at 0.6 mg/kg [30]: 83%
- ILS [45]: 103%
- T/C [31]: 103%
- NADPH oxidation (nM min-1 (mg of protein)-1) [33]: 65
